Results as given in ChEMBL document CHEMBL3091355, “Designing and synthesis of novel antimicrobial heterocyclic analogs of fatty acids” (2013).
Converted amounts (≈) assume the structure as drawn.

What was measured:
Assay type in all cases: functional
[1] = system: Candida albicans; assay: Fungicidal activity against Candida albicans clinical isolate by micro dilution method
[2] = system: Escherichia coli; assay: Antibacterial activity against Escherichia coli ATCC 25922 after 24 hrs by broth micro dilution method; settings: ATCC 25922, 24 h
Procedure, shortened: (§1)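 MIC by broth microdilution; growth read visually and spectrophotometrically. MIC taken as the lowest concentration giving complete inhibition of bacterial growth.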

[3] = system: Candida tropicalis; assay: Antifungal activity against Candida tropicalis clinical isolate after 20 hrs by agar dilution method
[4] = system: Candida parapsilosis; assay: Antifungal activity against Candida parapsilosis after 20 hrs by agar dilution method; settings: Lodderomyces parapsilosis
[5] = system: Pseudomonas aeruginosa; assay: Antibacterial activity against Pseudomonas aeruginosa ATCC 27853 after 24 hrs by broth micro dilution method; settings: ATCC 27853, 24 h; procedure, shortened: as §1
[6] = system: Nakaseomyces glabratus; assay: Antifungal activity against Candida glabrata after 20 hrs by agar dilution method
[7] = system: Streptococcus pyogenes; assay: Antibacterial activity against Streptococcus pyogenes clinical isolate after 24 hrs by disc diffusion method
[8] = system: Candida albicans; assay: Fungicidal activity against Candida albicans by micro dilution method
[9] = system: Candida albicans; assay: Antifungal activity against Candida albicans clinical isolate after 20 hrs by agar dilution method
[10] = system: Klebsiella pneumoniae; assay: Antibacterial activity against Klebsiella pneumoniae clinical isolate after 24 hrs by broth micro dilution method
[11] = system: Streptococcus pyogenes; assay: Antibacterial activity against Streptococcus pyogenes clinical isolate after 24 hrs by broth micro dilution method
[12] = system: Candida parapsilosis; assay: Antifungal activity against Candida parapsilosis clinical isolate after 20 hrs by agar dilution method; settings: Lodderomyces parapsilosis
[13] = system: Candida parapsilosis; assay: Fungicidal activity against Candida parapsilosis clinical isolate by micro dilution method; settings: Lodderomyces parapsilosis
[14] = system: Candida albicans; assay: Antifungal activity against Candida albicans after 20 hrs by agar dilution method
Procedure, shortened: (§2)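 Clinical Candida isolates purified and subcultured on SC, SCC and PDA media before testing. Compounds were dissolved in DMSO as a stock, then diluted into solid PDA medium to final concentrations of 0.0312 to 256.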

[15] = system: Escherichia coli; assay: Antibacterial activity against Escherichia coli ATCC 25922 after 24 hrs by disc diffusion method
Procedure, shortened: (§3)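 Disk diffusion on agar; activity measured as the halo zone of inhibition around the disk.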

[16] = system: Pseudomonas aeruginosa; assay: Bactericidal activity against Pseudomonas aeruginosa ATCC 27853 after 18 to 24 hrs; settings: read-out: MBC99.9
Procedure, shortened: (§4)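 MBC taken as the lowest concentration that killed the bacteria completely.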

[17] = system: Pichia kudriavzevii; assay: Antifungal activity against Candida krusei after 20 hrs by agar dilution method
[18] = system: Candida albicans; assay: Antifungal activity against fluconazole, itraconazole-resistant Candida albicans clinical isolate after 20 hrs by agar dilution method; procedure, shortened: as §2
[19] = system: Candida tropicalis; assay: Fungicidal activity against Candida tropicalis by micro dilution method
[20] = system: Pseudomonas aeruginosa; assay: Antibacterial activity against Pseudomonas aeruginosa ATCC 27853 after 24 hrs by disc diffusion method; procedure, shortened: as §3
[21] = system: Candida dubliniensis; assay: Fungicidal activity against Candida dubliniensis by micro dilution method
[22] = system: Candida parapsilosis; assay: Fungicidal activity against Candida parapsilosis by micro dilution method; settings: Lodderomyces parapsilosis
[23] = system: Nakaseomyces glabratus; assay: Fungicidal activity against Candida glabrata by micro dilution method
[24] = system: Klebsiella pneumoniae; assay: Bactericidal activity against Klebsiella pneumoniae clinical isolate after 18 to 24 hrs; settings: read-out: MBC99.9
[25] = system: Streptococcus pyogenes; assay: Bactericidal activity against Streptococcus pyogenes clinical isolate after 18 to 24 hrs; settings: read-out: MBC99.9
[26] = system: Pichia kudriavzevii; assay: Fungicidal activity against Candida krusei by micro dilution method
[27] = system: Candida tropicalis; assay: Fungicidal activity against Candida tropicalis clinical isolate by micro dilution method
[28] = system: Escherichia coli; assay: Bactericidal activity against Escherichia coli ATCC 25922 after 18 to 24 hrs; settings: read-out: MBC99.9; procedure, shortened: as §4
[29] = system: Staphylococcus aureus; assay: Antibacterial activity against Staphylococcus aureus after 24 hrs by broth micro dilution method; procedure, shortened: as §1
[30] = system: Staphylococcus aureus; assay: Bactericidal activity against Staphylococcus aureus after 18 to 24 hrs; settings: read-out: MBC99.9; procedure, shortened: as §4
[31] = system: Candida tropicalis; assay: Antifungal activity against Candida tropicalis after 20 hrs by agar dilution method
[32] = system: Staphylococcus aureus; assay: Antibacterial activity against Staphylococcus aureus after 24 hrs by disc diffusion method; procedure, shortened: as §3
[33] = system: Candida dubliniensis; assay: Antifungal activity against Candida dubliniensis after 20 hrs by agar dilution method
[34] = system: Candida tropicalis; assay: Antifungal activity against fluconazole, itraconazole-resistant Candida tropicalis clinical isolate after 20 hrs by agar dilution method; procedure, shortened: as §2
[35] = system: Klebsiella pneumoniae; assay: Antibacterial activity against Klebsiella pneumoniae clinical isolate after 24 hrs by disc diffusion method

CCCCCC1C(CCC)=NOC1CC[C@H](O)CCCCCCCC(=O)OC (stereo partly drawn)
MFC [1]: 256 µg/mL (≈ 644 µM) | MIC [2]: 25 µg/mL (≈ 62.9 µM) | MIC90 [3]: 64 µg/mL (≈ 161 µM) | MIC90 [4]: 32 µg/mL (≈ 80.5 µM) | MIC [5]: 50 µg/mL (≈ 126 µM) | MIC90 [6]: 64 µg/mL (≈ 161 µM) | diameter of the inhibition zone (DIZ) [7]: 22.4 mm | MFC [8]: > 256 µg/mL | MIC90 [9]: 64 µg/mL (≈ 161 µM) | MIC [10]: 25 µg/mL (≈ 62.9 µM) | MIC [11]: 25 µg/mL (≈ 62.9 µM) | MIC90 [12]: 128 µg/mL (≈ 322 µM) | MFC [13]: > 256 µg/mL | MIC90 [14]: 128 µg/mL (≈ 322 µM) | diameter of the inhibition zone (DIZ) [15]: 26.5 mm | MBC [16]: 100 µg/mL (≈ 252 µM) | MIC90 [17]: 128 µg/mL (≈ 322 µM) | MIC90 [18]: > 256 µg/mL | MFC [19]: > 256 µg/mL | diameter of the inhibition zone (DIZ) [20]: 31.8 mm | MFC [21]: > 256 µg/mL | MFC [22]: > 256 µg/mL | MFC [23]: 128 µg/mL (≈ 322 µM) | MBC [24]: 100 µg/mL (≈ 252 µM) | MBC [25]: 50 µg/mL (≈ 126 µM) | MFC [26]: > 256 µg/mL | MFC [27]: > 128 µg/mL | MBC [28]: 100 µg/mL (≈ 252 µM) | MIC [29]: 25 µg/mL (≈ 62.9 µM) | MBC [30]: 100 µg/mL (≈ 252 µM) | MIC90 [31]: 128 µg/mL (≈ 322 µM) | diameter of the inhibition zone (DIZ) [32]: 20.8 mm | MIC90 [33]: 128 µg/mL (≈ 322 µM) | MIC90 [34]: > 256 µg/mL | diameter of the inhibition zone (DIZ) [35]: 18.9 mm

O=C(O)c1cn(C2CC2)c2cc(N3CCNCC3)c(F)cc2c1=O [CIPROFLOXACIN]
diameter of the inhibition zone (DIZ) [15]: 27 mm | diameter of the inhibition zone (DIZ) [20]: 32 mm | diameter of the inhibition zone (DIZ) [32]: 22 mm

OC(Cn1cncn1)(Cn1cncn1)c1ccc(F)cc1F [FLUCONAZOLE]
MFC [1]: > 256 µg/mL | MIC90 [3]: 16 µg/mL (≈ 52.2 µM) | MIC90 [4]: 4 µg/mL (≈ 13.1 µM) | MIC90 [6]: 8 µg/mL (≈ 26.1 µM) | MFC [8]: > 256 µg/mL | MIC90 [9]: 8 µg/mL (≈ 26.1 µM) | MIC90 [12]: 0.5 µg/mL (≈ 1.63 µM) | MFC [13]: 1 µg/mL (≈ 3.27 µM) | MIC90 [14]: > 256 µg/mL | MIC90 [17]: 32 µg/mL (≈ 104 µM) | MFC [19]: 256 µg/mL (≈ 836 µM) | MFC [21]: > 256 µg/mL | MFC [22]: 32 µg/mL (≈ 104 µM) | MFC [23]: 128 µg/mL (≈ 418 µM) | MFC [26]: > 256 µg/mL | MFC [27]: 256 µg/mL (≈ 836 µM) | MIC90 [31]: 32 µg/mL (≈ 104 µM) | MIC90 [33]: 2 µg/mL (≈ 6.53 µM)

CCC(C)n1ncn(-c2ccc(N3CCN(c4ccc(OCC5COC(Cn6cncn6)(c6ccc(Cl)cc6Cl)O5)cc4)CC3)cc2)c1=O (stereo not drawn) [ITRACONAZOLE]
MFC [1]: > 256 µg/mL | MIC90 [3]: 1 µg/mL (≈ 1.42 µM) | MIC90 [4]: 0.6 µg/mL (≈ 0.85 µM) | MIC90 [6]: 0.12 µg/mL (≈ 0.17 µM) | MFC [8]: > 256 µg/mL | MIC90 [9]: 0.12 µg/mL (≈ 0.17 µM) | MIC90 [12]: 0.25 µg/mL (≈ 0.354 µM) | MIC90 [14]: > 256 µg/mL | MIC90 [17]: 0.6 µg/mL (≈ 0.85 µM) | MFC [19]: > 256 µg/mL | MFC [21]: > 256 µg/mL | MFC [22]: 0.5 µg/mL (≈ 0.709 µM) | MFC [23]: > 256 µg/mL | MFC [26]: 0.12 µg/mL (≈ 0.17 µM) | MFC [27]: > 256 µg/mL | MIC90 [31]: > 256 µg/mL | MIC90 [33]: > 256 µg/mL
